# Measured values taken from ChEMBL document CHEMBL1128718, “2-Substituted penems with amino acid-related side chains: synthesis and antibacterial activity of a new series of beta-lactam antibiotics” (1995).
# Key:
# Assay type in all cases: functional
# Enterococcus faecalis = test: In Vitro antibacterial activity against (Ef) Enterococcus faecalis ATCC 29212
# How it was run: (§1)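 Panel of standard ATCC strains plus modified strains: methicillin-resistant, hyperpermeable, β-lactamase-producing (TEM1, TEM2, SHV) and β-lactamase-lacking. MIC determined in Mueller Hinton 2 medium, inoculum 10⁴ cells/mL, incubated 24 h at 37 °C.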
# Escherichia coli [1] = test: In Vitro antibacterial activity against (Ec L) Escherichia coli […] strain; how it was run: as §1
# Escherichia coli [2] = test: In Vitro antibacterial activity against (Ec SHV) Escherichia coli […] strain; how it was run: as §1
# Escherichia coli [3] = test: In Vitro antibacterial activity against (Ec TEM1) Escherichia coli […] strain; how it was run: as §1
# Escherichia coli [4] = test: In Vitro antibacterial activity against (Ec TEM2) Escherichia coli […] strain; how it was run: as §1
# Escherichia coli [5] = test: In Vitro antibacterial activity against (Ec) Escherichia coli ATCC 25922; how it was run: as §1
# Pseudomonas aeruginosa [6] = test: In Vitro antibacterial activity against (Pa G242) hyperpermeable Pseudomonas aeruginosa strain; how it was run: as §1
# Pseudomonas aeruginosa [7] = test: In Vitro antibacterial activity against (Pa) Pseudomonas aeruginosa ATCC 27853; how it was run: as §1
# Pseudomonas aeruginosa [8] = test: In Vitro antibacterial activity against (Pa) hyperpermeable Pseudomonas aeruginosa […] strain; how it was run: as §1
# Staphylococcus aureus [9] = test: In vitro antibacterial activity against Sa MR(I) heterogeneous methicillin resistant Staphylococcus aureus
# How it was run: (§2)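 MIC was determined in Mueller Hinton 2 medium with an inoculum of 10⁴ cells/mL and incubation for 24 h at 37 °C. Strains: Sa(I) is S. aureus ATCC 29213; Sa MR(I) is a heterogeneous methicillin-resistant S. aureus; Sa MR(II) is a homogeneous methicillin-resistant S. aureus.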
# Staphylococcus aureus [10] = test: In vitro antibacterial activity against Sa MR(II) homogeneous methicillin resistant Staphylococcus aureus; how it was run: as §2
# Staphylococcus aureus [11] = test: In vitro antibacterial activity against Sa(I) Staphylococcus aureus ATCC 29213; how it was run: as §2
# Staphylococcus aureus [12] = test: In vitro antibacterial activity against Sa(II) Staphylococcus aureus ATCC 25923; how it was run: as §1
# Escherichia coli [13] = test: In Vitro antibacterial activity against (Ec DC2) hyperpermeable Escherichia coli strain; how it was run: as §1
SMILES,MIC (Enterococcus faecalis) [µg/mL],MIC (Escherichia coli [1]) [µg/mL],MIC (Escherichia coli [2]) [µg/mL],MIC (Escherichia coli [3]) [µg/mL],MIC (Escherichia coli [4]) [µg/mL],MIC (Escherichia coli [5]) [µg/mL],MIC (Pseudomonas aeruginosa [6]) [µg/mL],MIC (Pseudomonas aeruginosa [7]) [µg/mL],MIC (Pseudomonas aeruginosa [8]) [µg/mL],MIC (Staphylococcus aureus [9]) [µg/mL],MIC (Staphylococcus aureus [10]) [µg/mL],MIC (Staphylococcus aureus [11]) [µg/mL],MIC (Staphylococcus aureus [12]) [µg/mL],MIC (Escherichia coli [13]) [µg/mL]
C[C@@H](O)[C@H]1C(=O)N2C(C(=O)O)=C(CN3CC3C(N)=O)S[C@H]12 (stereo not given in full),16,4,4,2,2,2,2,> 64,1,0.25,8,0.5,0.25,4
C[C@@H](O)[C@H]1C(=O)N2C(C(=O)O)=C(CN3C[C@H](O)C[C@@H]3C(N)=O)S[C@H]12,32,2,2,2,2,2,2,> 64,0.5,0.25,8,0.25,0.25,2
CCN(CC(N)=O)CC1=C(C(=O)O)N2C(=O)[C@H]([C@@H](C)O)[C@H]2S1,–,0.5,1,0.5,1,0.5,0.5,> 64,2,–,2,0.06,0.06,1
C[C@@H](O)[C@H]1C(=O)N2C(C(=O)O)=C(CN(C)CC(=O)N3CCN(C)CC3)S[C@H]12,16,1,1,1,1,0.5,1,> 64,4,0.5,4,0.25,0.25,1
C[C@H](C(N)=O)N(C)CC1=C(C(=O)O)N2C(=O)[C@H]([C@@H](C)O)[C@H]2S1,2,0.12,1,0.25,0.25,0.12,0.25,> 64,2,0.06,2,0.03,0.06,2
C[C@@H](O)[C@H]1C(=O)N2C(C(=O)O)=C(CN(C)C(Cc3ccccc3)C(N)=O)S[C@H]12 (stereo not given in full),4,> 64,–,32,> 64,16,–,> 64,> 64,0.12,2,0.12,0.015,1
C[C@@H](O)[C@H]1C(=O)N2C(C(=O)O)=C(CN3CCC(C(N)=O)CC3)S[C@H]12,16,2,2,2,2,2,2,> 64,1,0.12,2,0.06,0.015,2
C[C@@H](O)[C@H]1C(=O)N2C(C(=O)O)=C(CN3CCC[C@H]3C(=O)O)S[C@H]12,> 64,8,8,8,32,2,4,> 64,32,1,32,0.03,0.5,16
CCCCOC(=O)CN(C)CC1=C(C(=O)O)N2C(=O)[C@H]([C@@H](C)O)[C@H]2S1,8,> 64,> 64,> 64,> 64,32,> 64,> 64,> 64,0.5,16,0.5,0.25,1
C[C@@H](O)[C@H]1C(=O)N2C(C(=O)O)=C(CN(C)CC(=O)NCC(N)=O)S[C@H]12,8,0.5,0.5,0.5,0.5,0.25,0.5,> 64,1,0.25,4,0.25,0.12,1
C[C@@H](O)[C@H]1C(=O)N2C(C(=O)O)=C(CN(C)C(CO)C(N)=O)S[C@H]12 (stereo not given in full),4,0.5,2,1,1,0.12,1,> 64,8,0.25,8,0.12,0.06,1
